Measured values published in ChEMBL document CHEMBL4130623, “Discovery of Highly Potent Pinanamine-Based Inhibitors against Amantadine- and Oseltamivir-Resistant Influenza A Viruses” (J Med Chem, 2018).
Activity calls are given as the source filed them. No cut-off for these calls is given here.

What was measured:
[1] = system: Influenza A virus (A/Puerto Rico/8/1934(H1N1)); experiment: Antiviral activity against Influenza A virus (A/PR/8/34 (H1N1)(NA-H274Y)) infected in MDCK cells assessed as reduction in virus-induced cytopathic effect after 48 hrs by microscopic analysis; type: functional, organism-based
In short: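 MDCK monolayers (5×10^4 cells/well, grown 24 h) were rinsed twice, infected with 100 TCID50 virus for 2 h at 37 °C in 5% CO2, and the inoculum was removed. Two-fold serial compound dilutions in DMEM with 1.5 µg/mL trypsin were added and incubated 48 h at 34 °C. CPE percentage was scored by microscope and EC50 fitted by non-linear regression.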

[2] = system: Matrix protein 2 (Influenza A virus (A/Udorn/307/1972(H3N2))), P0DOF8 [S31N]; experiment: Inhibition of Influenza A virus AM2 S31N mutant expressed in Xenopus laevis frog oocytes assessed as maximum reduction in channel current at 100 uM at pH 5.5 after 2 mins by TEVC assay; type: cell-based
In short: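 Xenopus laevis oocytes were microinjected with RNA expressing A/M2 S31N. Compound was applied for 2 min at pH 5.5 and the percentage inhibition of M2 current was recorded by two-electrode voltage clamp. Each measurement was repeated twice with different cells.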

Row | Structure (SMILES) | EC50 [1] [µM] | inhibition [2]
1 | NC12CC3CC(CC(C3)C1)C2 [AMANTADINE] | > 100 | 
2 | CCOC(=O)C1=C[C@@H](OC(CC)CC)[C@H](NC(C)=O)[C@@H](N)C1 [OSELTAMIVIR] | > 10 | 
3 | C[C@@H]1C2CC(C[C@H]1NCc1sccc1C1CC1)C2(C)C (single isomer, unassigned) | 6.85 | inactive
